# Measured values as given in ChEMBL document CHEMBL1909627, “Synthesis of three novel fluorine-18 labeled analogues of L-deprenyl for positron emission tomography (PET) studies of monoamine oxidase B (MAO-B)” (J Med Chem, 2011).
# Legend:
# [1] = molecular target: T1, Amine oxidase [flavin-containing] B (Homo sapiens, UniProt P27338); assay: Binding affinity to MAO-B in human brain white matter at 4 MBq after 90 mins by autoradiography; type: tissue-based; conditions: 1.5 h
# T1 sequence (P27338 whole entry): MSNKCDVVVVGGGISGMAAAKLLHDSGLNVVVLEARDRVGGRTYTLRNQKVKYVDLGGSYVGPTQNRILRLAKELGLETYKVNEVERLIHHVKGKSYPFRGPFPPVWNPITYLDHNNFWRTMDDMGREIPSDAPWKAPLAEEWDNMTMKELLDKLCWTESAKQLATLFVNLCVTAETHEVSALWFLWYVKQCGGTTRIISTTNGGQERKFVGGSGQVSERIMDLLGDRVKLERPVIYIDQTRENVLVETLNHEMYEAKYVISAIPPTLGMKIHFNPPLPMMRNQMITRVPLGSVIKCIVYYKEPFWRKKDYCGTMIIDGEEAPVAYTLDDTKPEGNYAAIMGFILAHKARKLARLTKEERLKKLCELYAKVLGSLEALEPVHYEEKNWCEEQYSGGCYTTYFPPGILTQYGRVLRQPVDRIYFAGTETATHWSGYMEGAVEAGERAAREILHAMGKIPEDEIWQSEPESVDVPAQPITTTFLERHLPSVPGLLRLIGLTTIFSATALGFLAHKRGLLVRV
# Outline: (§1)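 100 μm whole-hemisphere post-mortem brain sections (control subject, 11 h post-mortem, stored at −25 °C) incubated 90 min at room temperature with 4 MBq/200 mL radiotracer in 50 mM TRIS pH 7.4 (NaCl 120 mM, KCl 5 mM, CaCl2 2 mM, 0.1% albumin); washed 3 × 5 min in buffer, dipped in ice-cold water, dried, phosphorimaged.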
# [2] = molecular target: T1, Amine oxidase [flavin-containing] B; assay: Binding affinity to MAO-B in human brain cortical gray matter at 4 MBq after 90 mins by autoradiography; type: tissue-based; conditions: 1.5 h; outline: as §1
# [3] = molecular target: T1, Amine oxidase [flavin-containing] B; assay: Binding affinity to MAO-B in human brain white matter at 4 MBq after 90 mins by autoradiography in presence of 10 uM MAO-B inhibitor L-deprenyl; type: tissue-based; conditions: 1.5 h; outline: as §1
# [4] = molecular target: T1, Amine oxidase [flavin-containing] B; assay: Binding affinity to MAO-B in human brain white matter at 4 MBq after 90 mins by autoradiography in presence of 10 uM MAO-A inhibitor pirlindole; type: tissue-based; conditions: 1.5 h; outline: as §1
# [5] = molecular target: T1, Amine oxidase [flavin-containing] B; assay: Binding affinity to MAO-B in human brain white matter at 4 MBq after 90 mins by autoradiography in presence of 10 uM MAO-B inhibitor rasagiline; type: tissue-based; conditions: 1.5 h; outline: as §1
# [6] = molecular target: T1, Amine oxidase [flavin-containing] B; assay: Binding affinity to MAO-B in human brain hippocampus at 4 MBq after 90 mins by autoradiography; type: tissue-based; conditions: 1.5 h; outline: as §1
# [7] = molecular target: T1, Amine oxidase [flavin-containing] B; assay: Binding affinity to MAO-B in human brain cortical gray matter at 4 MBq after 90 mins by autoradiography in presence of 10 uM MAO-B inhibitor L-deprenyl; type: tissue-based; conditions: 1.5 h; outline: as §1
# [8] = molecular target: T1, Amine oxidase [flavin-containing] B; assay: Binding affinity to MAO-B in human brain cortical gray matter at 4 MBq after 90 mins by autoradiography in presence of 10 uM MAO-B inhibitor rasagiline; type: tissue-based; conditions: 1.5 h; outline: as §1
# [9] = molecular target: T1, Amine oxidase [flavin-containing] B; assay: Binding affinity to MAO-B in human brain cortical gray matter at 4 MBq after 90 mins by autoradiography in presence of 10 uM MAO-A inhibitor pirlindole; type: tissue-based; conditions: 1.5 h; outline: as §1
# [10] = Stability of the compound in PBS buffer assessed as half life at pH 7.4; type: physicochemical
# [11] = molecular target: T1, Amine oxidase [flavin-containing] B; assay: Inhibition of human recombinant MAO-B expressed in insect cells assessed as inhibition of kynuramine oxidation after 30 mins by fluorescence assay; type: cell-based
# Brain [12] = assay: Drug uptake in NMRI mouse brain at 0.178 MBq, iv after 2 mins post injection by gamma counting; type: ADME, organism-based; conditions: in vivo
# Outline: (§2)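 NMRI mice (25.0–31.5 g), three per time point, each given 0.178 MBq tracer in 0.9% NaCl; killed by isoflurane overdose at each post-injection time; organs and blood excised and γ-counted; values decay-corrected and expressed as %ID/g.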
# Brain [13] = assay: Drug uptake in NMRI mouse brain at 0.178 MBq, iv after 30 mins post injection by gamma counting; type: ADME, organism-based; conditions: in vivo, 0.5 h; outline: as §2
# Brain [14] = assay: Drug uptake in NMRI mouse brain at 0.178 MBq, iv after 4 hrs by gamma counting; type: ADME, organism-based; conditions: in vivo; outline: as §2
# [15] = molecular target: T1, Amine oxidase [flavin-containing] B; assay: Binding affinity to MAO-B in human brain Alzheimer disease slices at 4 MBq after 90 mins by autoradiography; conditions: 1.5 h
# [16] = molecular target: T1, Amine oxidase [flavin-containing] B; assay: Binding affinity to MAO-B in human brain Alzheimer disease slices at 4 MBq after 90 mins by autoradiography in presence of 10 uM MAO-B inhibitor L-deprenyl; conditions: 1.5 h
# [17] = molecular target: T1, Amine oxidase [flavin-containing] B; assay: Binding affinity to MAO-B in human brain Alzheimer disease slices at 4 MBq after 90 mins by autoradiography in presence of 10 uM MAO-B inhibitor rasagiline; conditions: 1.5 h
# [18] = molecular target: T1, Amine oxidase [flavin-containing] B; assay: Binding affinity to MAO-B in human brain Alzheimer disease slices at 4 MBq after 90 mins by autoradiography in presence of 10 uM MAO-A inhibitor pirlindole; conditions: 1.5 h
# [19] = molecular target: T2, Amine oxidase [flavin-containing] A (Homo sapiens, UniProt P21397); assay: Binding affinity to MAO-A in human brain Alzheimer disease slices at 4 MBq after 90 mins by autoradiography; conditions: 1.5 h
# T2 sequence (P21397 whole entry): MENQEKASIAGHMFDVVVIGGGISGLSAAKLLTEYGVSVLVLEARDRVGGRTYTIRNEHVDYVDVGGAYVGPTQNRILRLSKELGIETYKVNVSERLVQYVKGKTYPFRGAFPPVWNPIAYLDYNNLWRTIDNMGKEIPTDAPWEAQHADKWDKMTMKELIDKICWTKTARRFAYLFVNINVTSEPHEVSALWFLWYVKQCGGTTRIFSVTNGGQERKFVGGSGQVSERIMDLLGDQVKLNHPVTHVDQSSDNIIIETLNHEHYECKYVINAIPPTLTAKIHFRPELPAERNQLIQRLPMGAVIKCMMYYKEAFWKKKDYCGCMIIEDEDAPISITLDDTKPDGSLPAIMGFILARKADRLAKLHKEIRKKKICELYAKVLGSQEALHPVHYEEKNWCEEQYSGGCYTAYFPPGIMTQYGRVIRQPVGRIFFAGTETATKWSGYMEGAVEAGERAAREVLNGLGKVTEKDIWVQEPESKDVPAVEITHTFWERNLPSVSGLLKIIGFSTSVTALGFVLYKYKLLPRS
# [20] = Fraction unbound in human plasma at 20 MBq after 10 mins by ultrafiltration; type: ADME, cell-free
# Outline: (§3)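 Duplicate: 500 μL monkey or human plasma, or PBS pH 7.4 as control, mixed with 50 μL tracer formulation (~20 MBq in PBS), 10 min at room temperature; 200 μL ultrafiltered by centrifugation 15 min at 3000 rpm; total and filtrate well-counted; bound fraction corrected for membrane binding using PBS control.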
# [21] = Fraction unbound in monkey plasma at 20 MBq after 10 mins by ultrafiltration; type: ADME, cell-free, Macaca mulatta; conditions: rhesus monkey; outline: as §3
# [22] = molecular target: T2, Amine oxidase [flavin-containing] A; assay: Inhibition of human recombinant MAO-A expressed in insect cells assessed as inhibition of kynuramine oxidation after 30 mins by fluorescence assay
smiles,measurement,setting,value
C#CCN(CC[18F])[C@H](C)Cc1ccccc1,Activity,[1],Active
same,Activity,[2],Not Active
same,Activity,[3],Active
same,Activity,[4],Active
same,Activity,[5],Active
C#CCN(C)[C@H](C)[C@@H]([18F])c1ccccc1,Activity,[6],Active
same,Activity,[7],Not Active
same,Activity,[8],Not Active
same,Activity,[9],Active
C#CCN(C)[C@H](C)[C@H](F)c1ccccc1,half-life,[10],110 min
same,IC50,[11],> 2000 nM
C#CCN(CCF)[C@H](C)Cc1ccccc1,half-life,[10],110 min
same,IC50,[11],> 2000 nM
C#CCN(C)[C@H](C[18F])Cc1ccccc1,Drug uptake,Brain [12],5.2 % ID/g
same,Drug uptake,Brain [13],1.9 % ID/g
same,Drug uptake,Brain [14],1.4 % ID/g
same,Activity,[15],Active
same,Activity,[16],Not Active
same,Activity,[17],Not Active
same,Activity,[18],Active
same,Activity,[19],Not Active
same,"fraction unbound at 10 min, 20 MBq",[20],0.168
same,"fraction unbound at 10 min, 20 MBq",[21],0.241
C#CCN(C)[C@H](CF)Cc1ccccc1,half-life,[10],110 min
same,IC50,[22],> 2000 nM
same,IC50,[11],170 nM
